Assay results from article PMC4213839 (Journal of Ginseng Research, 2014).

Assay type: in vivo, Sprague–Dawley rats
Summary of the method: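 Male Sprague–Dawley rats (210–240 g) were fed a control diet or control diet plus 2.5, 5 or 10% test fiber for 2 wk, then dosed orally with test material at 200 or 2,000 mg/kg (n = 5 per group). Tail-vein blood was drawn at 0–24 h. Plasma was spun at 4,000 × g and deproteinized with acetonitrile. LC-MS/MS used MRM with an amlodipine internal standard. Cmax and Tmax were read from the profiles.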

[1] = 10% NUTRIOSE in the diet, ginseng extract-treated rats

Question: Which results are given for CC(C)=CCC[C@](C)(O[C@@H]1O[C@H](CO)[C@@H](O)[C@H](O)[C@H]1O)[C@H]1CC[C@]2(C)[C@@H]1[C@H](O)C[C@@H]1[C@@]3(C)CC[C@H](O[C@@H]4O[C@H](CO)[C@@H](O)[C@H](O)[C@H]4O[C@@H]4O[C@H](CO)[C@@H](O)[C@H](O)[C@H]4O)C(C)(C)[C@@H]3CC[C@]12C [ginsenoside Rd]?
Answer: fold increase of AUC of ginsenoside Rd by NUTRIOSE [1]: 1.34 fold; fold increase of Cmax of ginsenoside Rd by NUTRIOSE [1]: 1.34 fold; time after administration at which ginsenoside Rd was detected in blood (ginsenoside Rb1-treated rats): 8 h; AUC of ginsenoside Rd, fold higher in ginseng extract-treated than in ginsenoside Rb1-treated rats (same oral dosage of ginsenoside Rb1 and ginseng extract): 13.5 fold
